This passage reports IC50 results from ChEMBL document CHEMBL1151846, “Cytotoxic constituents of chinese propolis” (J Nat Prod, 2009).

The test system of the test is HeLa. Description: Cytotoxicity against human HeLa cells by MTT assay. The test is classed as functional, cell-based. The gist of the method: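 HeLa human cervical cancer cells were tested by MTT viability assay, following a previously published protocol. Doxorubicin was run as the reference cytotoxic control. Values are reported as IC50 in µM.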
(In general: Tetrazolium dyes change colour on reduction, which living cells bring about.)
On to `COc1cc(O)cc2c1C(=O)C(O)C(c1ccccc1)O2` (configuration not stated), for which the IC50 (as a rule, the concentration that gives 50% inhibition) was no less than 10 µM. The molecule `COc1ccc(/C=C/C(=O)O)cc1O` [ISOFERULIC ACID] came in with an IC50 of no less than 10 µM. As for `COc1cc(O)c(C(=O)/C=C/c2ccccc2)c2c1C[C@H](O)[C@@H](c1cc(O)cc(O)c1)O2`, the midpoint of inhibition, the IC50, lay at 7.3 µM. As for `O=C1C[C@@H](c2ccccc2)Oc2cc(O)cc(O)c21` [PINOCEMBRIN], the IC50 was no less than 10 µM.

The molecule `COc1cc(C2Oc3c(c(OC)cc(O)c3C(=O)/C=C/c3ccccc3)CC2O)ccc1O` (configuration not stated) had a concentration for half-maximal inhibition (IC50) of 6.4 µM. In other words, the single-digit micromolar range. In turn, `O=c1cc(-c2ccc(O)cc2)oc2cc(O)cc(O)c12` [APIGENIN] registered an IC50 of no less than 10 µM. In the case of `O=c1cc(-c2ccccc2)oc2cc(O)cc(O)c12` [CHRYSIN], the IC50 was no less than 10 µM. In turn, `O=c1c(O)c(-c2ccccc2)oc2cc(O)cc(O)c12` [GALANGIN] registered an IC50 of no less than 10 µM. With `COc1cc(O)c2c(=O)c(O)c(-c3ccc(O)c(O)c3)oc2c1` [RHAMNETIN], the IC50 was found to be 7.8 µM. In other words, the single-digit micromolar range. For `COc1cc(O)c(C(=O)/C=C/c2ccccc2)c2c1C[C@@H](O)[C@H](c1cc(O)cc(O)c1)O2`, the IC50 came out at 7.1 µM. `COc1cc(-c2oc3cc(O)cc(O)c3c(=O)c2O)ccc1O` [ISORHAMNETIN]: the IC50 was no less than 10 µM. `O=c1c(O)c(-c2ccc(O)c(O)c2)oc2cc(O)cc(O)c12` [QUERCETIN] yielded an IC50 of no less than 10 µM.
